# Source: PubChem
# Sampled rows, rich in hits. Any-hit rate of the full collection: about 3%.
# S100A4 MyoIIA: blocks human S100A4 binding to myosin IIA peptide | P26447 | S100A4/TAMRA-MyoIIA peptide fluorescence polarization | inhibition, % at 10.7 µM | 360,000 compounds, 0.14% hits | AID 652163;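 active = mean inhibition of at least 70% across replicates, with every replicate also reaching that level; inconclusive = mean inhibition reaches 70% but some replicates fall short; inactive = mean inhibition below 70%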
# Target sequence (P26447 whole entry, looked up): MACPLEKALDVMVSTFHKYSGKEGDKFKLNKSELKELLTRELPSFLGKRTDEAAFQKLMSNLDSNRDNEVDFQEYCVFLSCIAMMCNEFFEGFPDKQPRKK
#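 Test system: S100A4 monomer protein. Medium: HEPES buffer with Ca2+, pH 7.2. Reagent: fluorescent myosin IIA peptide, 5 nM. Compound dosing: single-point compound testing. Timing: 5 min between mix addition and reading. Benchmarks: DMSO neutral and TFP positive wells.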
# SIRT5 inh: inhibitors of human sirtuin-5 desuccinylase | inhibition, % at 15 µM | Q9NXA8 | Purified SirT5, succinyl-peptide AMC, trypsin-coupled fluorescence | 330,000 compounds, 1.1% hits; in the data active = inhibition above about 15%; inconclusive = no clear call, values can overlap the other calls
# Target sequence (Q9NXA8 whole entry, looked up): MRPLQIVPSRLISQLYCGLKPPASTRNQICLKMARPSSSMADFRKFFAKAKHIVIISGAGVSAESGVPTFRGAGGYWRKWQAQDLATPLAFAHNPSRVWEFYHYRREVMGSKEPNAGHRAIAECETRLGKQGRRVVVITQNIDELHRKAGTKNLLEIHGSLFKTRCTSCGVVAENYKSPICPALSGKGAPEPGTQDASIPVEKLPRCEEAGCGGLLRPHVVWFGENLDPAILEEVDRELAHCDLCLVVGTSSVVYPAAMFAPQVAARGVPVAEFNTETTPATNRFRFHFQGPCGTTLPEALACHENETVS
# Ecoli rRNA inh: inhibitors of bacterial rRNA selective over humanized ribosomes. AID 720706. E. coli WT GFP vs humanized-ribosome RFP mutants, fluorescence, 24 h; hits give low values; DMSO median 0, no signal -100. 350,000 compounds, 1.6% hits. GFP signal change (wild-type ribosome), % (test concentration not listed);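 active = significant combined selectivity score with lowered wild-type GFP, culture density cut under 30%, mutant RFP and density less affected; inactive = any of these conditions unmet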
# Statin myotox sup: suppressors of simvastatin-induced myotoxicity in C2C12 myotubes; rescue of ATP level, % at 7.49 µM; 330,000 compounds, 0.78% hits; ATP luminescence, 48 h; scaled: DMSO 0, geranylgeraniol control 100;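 active = mean ATP rescue above about 67%, or every replicate alone reaching that limit, limit read from the data, passing the limit was not always enough; inconclusive = no clear call, values can overlap the other calls; inactive = mean under the limit and some replicate under it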;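 also: myotubes were challenged with 10 µM simvastatin during compound exposure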
# Cneo AK release: causes C. neoformans cell lysis; adenylate kinase release luminescence, 4 h; normalised: neutral wells 0, clomiphene wells 100; lysis activity, % at 15 µM; 360,000 compounds, 0.2% hits; AID 651654;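 active = mean lysis activity across replicates of at least 80%, whatever share of replicates individually reach that level; inactive = mean lysis activity below 80%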
#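 Assay system: log-phase C. neoformans yeast / Quantity: yeast cell density of 5 × 10^6 cells/mL / Medium: fresh YPD growth medium / Compound: single dose / Timing: static 4 h at 37 °C with compound, 1 h detection / Measured by: adenylate kinase release luminescence / Read-out: lysis from increased AK signal / Benchmarks: Clomiphene as positive lysis control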
# PGC1a acetyl inh: PGC1a acetylation modulation, inhibitor mode | U2OS PGC1a acetylation, AlphaScreen anti-acetyl-lysine; with virally co-expressed GCN5 acetyltransferase | AID 651687 | 350,000 compounds, 0.17% hits | inhibition, % at 15.6 µM;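 active = every replicate shows inhibition of at least 40%; inconclusive = mean inhibition at least 40% but some replicate below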;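 also: 0% = neutral control wells and 100% = positive control wells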
# * hit, by the source's call; i = inactive; ? = inconclusive; . = not tested or not shown.
SMILES,S100A4 MyoIIA,SIRT5 inh,Ecoli rRNA inh,Statin myotox sup,Cneo AK release,PGC1a acetyl inh
CS(=O)(=O)N(CCc1ccccc1)CC(N)=O,.,.,.,102.5*,0.9,14.3
CCCC(CCC(=O)Nc1ccc(C(=O)OCC)cc1)C(=O)O (centres undefined),.,.,.,105.5*,-1.6,-1.6
COCC(=O)N(C)C[C@H]1Oc2cc(C3=CCCC3)ccc2S(=O)(=O)N([C@H](C)CO)C[C@H]1C,0.8,-1.2,0.1,8.8,-7.0,2.3
COCC(=O)N1C[C@@H](C)[C@@H](OC)CN(C)C(=O)c2ccc(NC(=O)c3cc(C)on3)cc2OC[C@@H]1C,16.0,34.1*,0.2,-8.9,-1.6,-22.7
O=C(c1cccnc1)N1CCCCN2[C@H](CO)[C@@H](c3ccc(C#Cc4ccccn4)cc3)[C@@H]2C1,16.0,30.7*,6.5,3.4,2.3,1.3
C[C@H]1CN([C@@H](C)CO)C(=O)c2cc(C3=CCCC3)cnc2O[C@@H]1CN(C)Cc1ccccc1F,.,.,-5.6,10.8,0.0,0.2
Cc1ccc2c(c1)Sc1ccccc1CC2=O,.,.,.,82.9*,0.8,-2.7
O=C(Nc1ccc(Cl)cc1)Nc1ccc(-c2cnco2)cc1,3.9,2.0,-21.9*,-30.7,0.2,.
CC1CCC/C(=C\Nc2ccc(C(=O)O)cc2)C1=O (centres undefined),-5.8,5.9,6.3,.,.,.
C=CCOc1ccc(CNc2ccc3[nH]c(=O)[nH]c3c2)cc1,-0.9,-1.7,-14.3*,.,.,-7.2
CCOC(=O)c1nc(C)sc1-c1ccnn1S(=O)(=O)c1cccc(Cl)c1,0.4,-3.4,-28.8*,.,.,.
O=C(Nc1ccccc1)[C@H]1[C@H](CO)[C@H]2Cn3c(cccc3=O)[C@H]2N1CC1CC1,4.7,0.3,1.6,26.5,-4.3,.
Cc1ccc(S(=O)(=O)N(C)CCCC(=O)NC(C)(C)CO)cc1,6.7,27.0*,10.3,4.0,-0.3,-4.1
C[C@@H]1CN([C@@H](C)CO)S(=O)(=O)c2ccc(-c3cccc(F)c3)cc2O[C@H]1CN(C)S(=O)(=O)c1ccc(F)cc1,13.6,13.9,3.2,-47.1,2.6,-20.9
CC(C)[C@@H]1C(=O)N[C@@H](c2ccc(F)cc2)CC=CC[C@H](C)Oc2ccccc2C(=O)N1C (mixture of isomers),.,.,-5.2,.,.,.
COc1ccc(-c2nnc(NC(=O)c3ccccc3C)o2)cc1,-8.8,0.2,-40.2,-7.9,-1.6,-10.3
COc1ccc(S(=O)(=O)Nc2ccc3c(c2)C(=O)N([C@@H](C)CO)C[C@@H](C)[C@@H](CN(C)Cc2ccc(C(F)(F)F)cc2)OCCCC[C@@H](C)O3)cc1,1.9,21.7*,-1.0,.,13.3,-2.5
C#CC(=O)N(c1cc(OC)ccc1OC)C(C(=O)NC1CCCC1)c1cccs1 (centres undefined),.,.,.,i,0.4,88.2*
O=C(c1coc2ccc(O)c(CN3CCOCC3)c12)C1CC1,.,.,.,.,0.9,-3.4
COc1ccc(S(=O)(=O)CCC(=O)N2c3ccccc3CC2C)cc1 (centres undefined),.,.,.,.,-1.0,-16.4
O=C(O)CSc1nnnn1-c1ccccc1,.,.,.,1.9,3.5,-2.8
COc1ccccc1NC(=O)c1cc2ccc(O)cc2o/c1=N\O,.,.,.,68.7*,-8.5,5.0
NC(=O)c1cc(C(N)=O)nc(Cl)n1,-0.6,-5.9,12.3,.,.,.
Cc1noc(C)c1NC(=O)N(C)C[C@@H]1Oc2ccc(NS(=O)(=O)c3cn(C)cn3)cc2C(=O)N([C@H](C)CO)C[C@@H]1C,-23.2,-4.1,1.9,-5.4,-0.1,4.0
O=C(O)c1cccc(CN2C(=O)S/C(=C/c3ccccc3[N+](=O)[O-])C2=O)c1,1.3,1.1,-22.2*,.,.,1.4
SMILES,S100A4 MyoIIA,SIRT5 inh,Ecoli rRNA inh,Statin myotox sup,Cneo AK release,PGC1a acetyl inh
Cc1cccc(C)c1Nc1c(-c2ccc(N3CCOCC3)cc2)nc2ncccn12,-19.9,2.3,-24.6*,6.3,-0.6,-7.8
C[C@@H]1CN([C@H](C)CO)C(=O)c2cc(NC(=O)Nc3ccc4c(c3)OCO4)ccc2O[C@H]1CN(C)C,7.8,1.1,-2.7,-2.1,0.1,3.6
O=S(=O)(Nc1ccc(-n2cccc2)cc1)c1ccc(F)cc1,-1.6,-2.5,-58.9,7.0,2.9,-4.7
Cc1ccc(S(=O)(=O)N(C)C[C@H]2Oc3c(NC(=O)c4cc(C)nn4C)cccc3C(=O)N([C@@H](C)CO)C[C@@H]2C)cc1,-5.7,-2.4,0.5,-24.7,-5.6,1.7
CC(C)(C)c1ccccc1OCCCCCn1ccnc1,6.1,-6.7,-54.8*,.,.,-23.9
c1ccc(CCNc2ncnc3c2cnn3-c2ccccc2)cc1,-2.7,.,-52.9*,-9.1,-2.6,-8.1
Cc1ccc(S(=O)(=O)Nc2ccc3c(c2)C(=O)N([C@H](C)CO)C[C@@H](C)[C@H](CN(C)S(=O)(=O)c2ccc(Cl)cc2)O3)cc1,3.1,16.0*,-2.3,.,.,-8.5
CCc1ccc([C@@H]2CC=C(C(=O)O)[C@H](c3ccc(C)cc3)N2S(=O)(=O)c2ccc(C)cc2)cc1,-1.4,.,-24.4*,-0.6,-1.2,-4.6
Cc1ccc(S(=O)(=O)Nc2ccc3c(c2)C(=O)N([C@H](C)CO)C[C@H](C)[C@@H](CN(C)S(=O)(=O)c2cn(C)cn2)OCCCC[C@@H](C)O3)cc1,-18.4,-3.0,5.9,.,0.9,-1.9
O=C1CS(=O)(=O)C(c2ccccc2)N1c1ccc(Cl)cc1 (centres undefined),10.9,-0.4,.,.,3.6,-15.0
CN(c1ccccc1)S(=O)(=O)c1ccc(Cl)c(C(=O)OCC(=O)c2c(N)n(C)c(=O)n(C)c2=O)c1,-1.5,0.8,-21.1*,1.9,-1.4,-7.4
CC=Cc1ccc2n(c1=O)C[C@H]1[C@H](CO)[C@@H](C(=O)NCCC)[C@@H]2N1CC1CCCC1 (mixture of isomers),19.4,-2.6,-3.9,14.3,-0.8,.
CC(=O)Nc1cccc(-c2csc(Nc3cc(C)ccn3)n2)c1,.,.,.,14.2,-6.0,-32.4
O=C1CC(N2CCN(C/C=C/c3ccccc3)CC2)C(=O)N1Cc1ccc(N2CCCC2=O)cc1 (centres undefined),.,.,.,99.9*,2.0,13.8
C/C=C/c1cnc2c(c1)C(=O)N([C@H](C)CO)C[C@H](C)[C@H](CN(C)Cc1ccncc1)O2,1.5,-5.4,-3.2,-22.6,-0.2,-7.9
COc1ccc(C2NC(=O)NC(C)=C2C(=O)OCc2ccccc2)cc1 (centres undefined),-3.9,0.2,-5.4,6.1,0.5,-15.5
Cc1ccc(C(=O)Nc2ccncc2)cc1[N+](=O)[O-],-1.6,-1.0,-4.7,-13.5,-6.1,.
